STAT3 activator – activators of IL-6 induced STAT3 signaling; U3A cells, IL-6 STAT3-luciferase reporter, luminescence; 100% = signal with IL-6 EC80 alone; hit rate 0.91% among 190,000; activation (% of control), % at 5.6 µM;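 active means activation above the screen-wide mean of compound activation plus 3 SD, cut at about 130% in these data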
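Material: human U3A cells carrying STAT3-luciferase construct. Measured by: reporter luminescence signal. Timing: compound 1 h, then IL-6 6 h at 37 °C.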
STAT1 inh – STAT1 signaling inhibition | inhibition, % at 5.5 µM | hit rate 0.35% among 200,000 | AID 920 | NIH 3T3 STAT1-luciferase reporter, IFN-gamma, luminescence;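 active means inhibition above a set limit, the mean inhibition across all tested compounds plus 3 SD, cut at about 34% in these data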
STAT3 inh-1 – reduces IL-6 driven STAT3 reporter signal; hit rate 0.89% among 190,000; U3A cells, IL-6 STAT3-luciferase reporter, luminescence; host cell line lacks STAT1; AID 862; inhibition, % at 5.5 µM;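 active means inhibition above the mean inhibition across all screened compounds plus 3 SD, cut at about 44% in these data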
HSP90 refold inh – HSP90 refolding inhibition in rabbit reticulocyte lysate | luciferase refolding luminescence, 3 h | inhibition, % at 5.6 µM | hit rate 0.91% among 290,000;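 active means inhibition above the screen-wide mean plus 3 SD, computed separately per campaign, cut at about 16% in these data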;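 further: inhibitors lower the luminescence because luciferase stays unfolded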
STAT3 inh-2 – STAT3 inhibition, confirmation assay | U3A cells, IL-6 STAT3 luciferase reporter, luminescence; cell line lacks STAT1 | hit rate 45% among 1,200 | inhibition, % at 5.7 µM | shares compounds with STAT3 inh-1;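 active means inhibition above the hit cutoff computed for the primary STAT3 screen, cut at about 44% in these data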
NFkB inh 2 – counter-screen for STAT3 inhibitors: NF-kappaB inhibition. shares compounds with STAT3 inh-1. HEK293T NF-kB luciferase reporter, TNF-alpha induced. inhibition, % at 5.7 µM. hit rate 36% among 1,200. AID 1308;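 active means inhibition above the mean of solvent-only control wells plus 3 SD, cutoff set per campaign, cut at about 13% in these data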
STAT1 inh STAT3c – STAT1 inhibition in STAT3 inhibitor counter-screen; hit rate 27% among 1,200; NIH 3T3 STAT1-luciferase reporter, IFN-gamma induced, luminescence; inhibition, % at 5.7 µM; shares compounds with STAT3 inh-1;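 active means inhibition above the mean plus 3 SD of solvent-only control wells, limit set per screening run, cut at about 16% in these data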
Numbers stand for hits; . = inactive; / = not tested or not shown. This is a sample that favours compounds with a hit; in the whole collection about 2% have one here.

SMILES | STAT3 activator | STAT1 inh | STAT3 inh-1 | HSP90 refold inh | STAT3 inh-2 | NFkB inh 2 | STAT1 inh STAT3c
Cc1cc(OCC(=O)Nc2ccncc2)ccc1Br | . | . | 57.1 | . | 52.4 | . | .
CCCOc1ccc(-c2nnc(-c3ccco3)o2)cc1 | . | . | 78 | . | . | . | .
Cc1ccc(-n2ncc3c(SCc4cccnc4)ncnc32)c(C)c1 | . | . | 75.0 | . | 67.9 | . | .
CC(=O)N1CCc2c(sc(NC(=O)c3ccc([N+](=O)[O-])o3)c2C#N)C1 | . | . | 58 | . | . | . | 22
COc1ccc(S(=O)(=O)N2CCC(Cc3ccccc3)CC2)cc1C(N)=O | / | / | / | . | / | / | /
O=C(O)[C@H](Cc1ccccc1)NC(=O)N1CCN(c2ccccc2)CC1 | / | / | / | . | / | / | /
c1ccc(-c2csc(Nc3ccc4c(c3)OCCO4)n2)cc1 | . | . | . | . | / | / | /
COc1ccccc1CN(C)C(=O)c1ccccc1Sc1ccccc1C#N | / | / | / | . | / | / | /
COc1ccc(NC(=O)CSc2nnc(-c3cccs3)n2C)cc1OC | . | . | . | . | / | / | /
COc1ccccc1NC(=O)Nc1ccc2c(c1)nc(C)n2C | . | . | 47.9 | . | . | . | .
COC(=O)c1ccc(NC(=O)c2ccc(CN3CCOCC3)cc2)cc1 | . | . | 54 | . | . | . | .
COc1ccc(OC)c(NC(=O)c2nnn(CC(=O)Nc3ccc4c(c3)OCO4)c2N)c1 | / | / | / | . | / | / | /
Cc1ccc(C)c(N=Nc2ccc(O)c3ncccc23)c1 | . | . | 46 | . | . | . | .
CCNc1nc(N2CCCC2)nc(N2CCCC2)n1 | . | . | . | . | / | / | /
O=C(CCc1nc(-c2ccccc2)no1)NCc1ccco1 | . | . | . | . | / | / | /
COc1ccc(C(=O)N/N=C/c2ccc(OC)c(COc3ccc(F)cc3)c2)cc1 | / | / | / | . | / | / | /
COc1ccc2c(=O)c(-c3nc(C)cs3)coc2c1 | . | . | 51 | . | . | . | .
O=c1c2ccccc2nc(N/N=C/c2ccc(O)cc2)n1O | . | . | 52.4 | . | . | 16.5 | 33.6
Cc1ccc(-c2cc3nc4c(c(=O)n3[nH]2)CCCC4)cc1 | . | . | 44 | . | . | . | .
Cc1ccc2[nH]c3c(=O)n4c(nc3c2c1)SCC4 | . | . | . | . | / | / | /
O=C(COC(=O)c1cccs1)c1ccc2c(c1)OCCO2 | . | . | 54.1 | . | . | . | .
O=C(Nc1ccc(Cl)cc1)Nc1nnc(CSCc2ccc(Cl)cc2)s1 | . | . | . | . | / | / | /
Cc1ccc(C(=O)Nc2ccc(Cl)cn2)cc1 | . | . | 56 | . | . | . | .
COc1ccc2cc3cc(C(=O)Nc4cc(OC)c(OC)c(OC)c4)oc3nc2c1 | . | . | 46 | . | . | . | .
Cc1nnc(SCC(=O)NC2CCCCC2)[nH]c1=O | / | / | / | . | / | / | /
SMILES | STAT3 activator | STAT1 inh | STAT3 inh-1 | HSP90 refold inh | STAT3 inh-2 | NFkB inh 2 | STAT1 inh STAT3c
CCOc1ccc(N/C=C/C(=O)c2ccccc2)c([N+](=O)[O-])c1 | . | . | 84.9 | . | 59.1 | 45.3 | .
CC(C)[C@H](NC(=O)[C@H](Cc1ccccc1)n1c(=O)[nH]c2ccccc2c1=O)C(=O)N1CCC[C@H]1C(=O)O | / | / | / | . | / | / | /
Cc1ccc(OCC(=O)Nc2nnc(S(=O)(=O)N3CCC(C)CC3)s2)cc1 | / | / | / | . | / | / | /
COC(=O)c1[nH]c2ccc(C)cc2c1NC(=O)CN1CCN(c2ccccc2)CC1 | . | . | . | . | / | / | /
COc1cc(CC(=O)OCC(=O)Nc2sccc2C(N)=O)cc(OC)c1OC | . | . | 58 | . | 55 | . | 22
CCCC[C@H]1COCCS(=O)(=O)N1Cc1ccc(Br)cc1 | / | / | / | . | / | / | /
COc1ccc(NC(=O)c2ccc3c(=O)n(-c4ccc(OC)cc4OC)c(=S)[nH]c3c2)c(OC)c1 | . | . | . | . | / | / | /
CCN(CC)c1ncnc2c1ncn2Cc1c(Cl)cccc1Cl | . | . | . | . | / | / | /
Cc1sc2ncnc(NC3CCN(Cc4ccccc4)CC3)c2c1C | . | . | 45 | . | 62 | 16 | 25
Cc1nn(Cc2ccc(Cl)cc2Cl)c(C)c1NC(=O)C1C2CCC(O2)C1C(=O)O (configuration not stated) | . | . | 47.2 | . | . | . | .
CCOC(=O)c1nn(-c2ccccc2)cc1O | / | / | / | . | / | / | /
COc1cccc(OC)c1NC(=O)Cc1nn(C)c(=O)c2ccccc12 | . | . | . | . | / | / | /
Cc1csc(NC(=O)C2CCN(C(=O)c3ccccc3C)CC2)n1 | . | . | . | . | / | / | /
NS(=O)(=O)c1ccc(NC(=S)N2CCC(Cc3ccccc3)CC2)cc1 | / | / | / | . | / | / | /
CSCC[C@H](NS(=O)(=O)c1ccc(C)cc1)C(=O)N1CCC(C(=O)N[C@@H](Cc2ccc(O)cc2)C(=O)O)CC1 | / | / | / | . | / | / | /
Cc1cc(C)nc(NC(=O)CSc2nc3ccccc3s2)n1 | . | . | . | . | / | / | /
COc1ccc(NS(=O)(=O)c2cccc(NC(=O)c3ccc(Cl)nc3)c2)cc1 | . | . | 86 | . | 84 | 38 | 24
COc1ccccc1N1CCN(c2ccc(-c3ccccc3)nn2)CC1 | . | . | 67.1 | . | . | 18.1 | .
N#Cc1ccsc1NC(=O)CSc1ncn[nH]1 | . | . | . | . | / | / | /
COc1ccc(-c2csc(NC(=S)NC(=O)c3ccco3)n2)cc1 | . | . | . | . | / | / | /
Cc1ccc(-n2nc(C)c3c2OC(N)=C(C#N)C3c2ccncc2)cc1 (configuration not stated) | . | . | . | . | / | / | /
[O-]/[N+](=C/c1cccnc1)c1ccc(Br)cc1 | . | . | . | . | / | / | /
Fc1ccc(N2CCN(c3cnc4ccccc4n3)CC2)cc1 | / | / | / | . | / | / | /
O=c1c2[nH]c3ccccc3c2ncn1CCC1=CCCCC1 | . | . | . | . | / | / | /
CCC1CCCCN1C(=O)c1cc(COc2ccc3ncccc3c2)on1 (configuration not stated) | . | . | 85 | . | 83 | 32 | 21
SMILES | STAT3 activator | STAT1 inh | STAT3 inh-1 | HSP90 refold inh | STAT3 inh-2 | NFkB inh 2 | STAT1 inh STAT3c
O=C(N=Nc1c(O)[nH]c2ccccc12)c1ccc2c(c1)OCO2 | . | . | 62 | . | . | . | .
COC(=O)C(Cc1ccccc1)NC(=O)CNC(=O)c1sc2ccccc2c1Cl (configuration not stated) | / | / | / | . | / | / | /
Cc1cc(N2CCN(c3nc4ccccc4s3)CC2)n2ncnc2n1 | . | . | 82.7 | . | 72.7 | 24.6 | 30.4
CCCCNc1cc(C)nc(NCc2ccccc2)n1 | . | . | 44 | . | . | 13 | 27
c1ccc2sc(NN=C3CCCCCC3)nc2c1 | . | 34 | 75 | . | . | . | .
CCC(=O)Nc1ccc(S(=O)(=O)Nc2ccc(Cl)nn2)cc1 | . | . | . | . | / | / | /
O=C1C(C=Nc2ccc(F)cc2)=C(O)c2ccccc21 | . | . | 51 | . | . | . | .
O=C(Cn1cnc2cc([N+](=O)[O-])ccc2c1=O)Nc1ccccc1-c1ccccc1 | / | / | / | . | / | / | /
Cc1ccc(-c2csc(NC(=S)NC(=O)c3cccs3)n2)cc1 | . | . | . | . | / | / | /
O=c1c2c(nc3cc(-c4ccc(F)cc4)[nH]n13)CCC2 | . | . | . | . | / | / | /

From PubChem
